Laboratory results as given in ChEMBL document CHEMBL3407360, “Proteasome inhibitors with pyrazole scaffolds from structure-based virtual screening” (J Med Chem, 2015).
Values belong to the molecule of their own block, whether it stands above or below them. The source made the active and inactive calls. No cut-off for these calls is given here.

Columns and labels:
[1] = biological target: T1, Proteasome Macropain subunit MB1 (Homo sapiens) (UniProt P28074); test: Inhibition of human 20S proteasome beta5 chymotrypsin-like activity using Ac-WLA-AMC as substrate preincubated for 30 mins before substrate addition measured over 90 mins by fluorescence assay
T1 sequence (whole entry): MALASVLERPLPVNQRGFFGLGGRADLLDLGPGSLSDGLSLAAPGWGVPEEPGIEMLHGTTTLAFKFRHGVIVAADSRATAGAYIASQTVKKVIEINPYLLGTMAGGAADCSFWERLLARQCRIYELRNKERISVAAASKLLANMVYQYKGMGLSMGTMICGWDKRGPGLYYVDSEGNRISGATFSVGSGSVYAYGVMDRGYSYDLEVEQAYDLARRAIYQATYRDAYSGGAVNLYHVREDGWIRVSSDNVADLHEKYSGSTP

RPMI-8226 [2] = test: Inhibition of 20S proteasome trypsin-like in human RPMI8226 cell extracts using Boc-LRR-AMC as substrate preincubated at 1 to 10 uM for 30 mins before substrate addition by fluorescence assay; format: cell-free
In short: (§1)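 Cytosolic extracts of RPMI 8226 cells served as the proteasome source in place of purified enzyme. Extracts were preincubated with compound, and hydrolysis of Suc-LLVY-AMC (CT-L), Z-LLE-AMC (C-L) or Boc-LRR-AMC (T-L) was read by AMC fluorescence at ex 360/em 460 nm.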

RPMI-8226 [3] = test: Inhibition of 20S proteasome chymotrypsin-like in human RPMI8226 cell extracts using Suc-LLVY-AMC as substrate preincubated at 1 to 10 uM for 30 mins before substrate addition by fluorescence assay; format: cell-free
In short: as §1

[4] = biological target: Proteasome Macropain subunit (Homo sapiens) (UniProt P49721); test: Inhibition of human 20S proteasome beta2 trypsin-like activity using Boc-LRR-AMC as substrate preincubated for 30 mins before substrate addition measured over 90 mins by fluorescence assay
Sequence of Proteasome Macropain subunit (Homo sapiens) (P49721 whole entry): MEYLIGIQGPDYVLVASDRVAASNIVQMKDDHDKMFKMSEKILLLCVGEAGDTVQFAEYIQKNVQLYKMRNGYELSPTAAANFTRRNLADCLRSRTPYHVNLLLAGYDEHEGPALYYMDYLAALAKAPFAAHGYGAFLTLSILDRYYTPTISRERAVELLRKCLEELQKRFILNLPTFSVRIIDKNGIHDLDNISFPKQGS
In short: (§2)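 Purified human 20S proteasome (CP or IP, 0.5 µg/mL) was preincubated with compound for 30 min at room temperature in 20 mM Tris-HCl, 0.5 mM EDTA, 0.035% SDS. Substrates were Ac-nLPnLD-AMC 100 µM for β1, Ac-PAL-AMC 100 µM for β1i, and Boc-LRR-AMC 200 µM for β2/β2i. AMC release was followed 90 min at room temperature, ex 360/em 460 nm.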

RPMI-8226 [5] = test: Inhibition of 20S proteasome caspase-like in human RPMI8226 cell extracts using Z-LLE-AMC as substrate preincubated at 1 to 10 uM for 30 mins before substrate addition by fluorescence assay; format: cell-free
In short: as §1

Homo sapiens [6] = species on record: Homo sapiens; test: Inhibition of human 20S proteasome beta2i trypsin-like activity using Boc-LRR-AMC as substrate preincubated for 30 mins before substrate addition measured over 90 mins by fluorescence assay
In short: as §2

[7] = biological target: T2, Proteasome component C5 (Homo sapiens) (UniProt P20618); test: Inhibition of human 20S proteasome beta1 caspase-like activity using Ac-nLPnLD-AMC as substrate preincubated for 30 mins before substrate addition measured over 90 mins by fluorescence assay
T2 sequence (whole entry): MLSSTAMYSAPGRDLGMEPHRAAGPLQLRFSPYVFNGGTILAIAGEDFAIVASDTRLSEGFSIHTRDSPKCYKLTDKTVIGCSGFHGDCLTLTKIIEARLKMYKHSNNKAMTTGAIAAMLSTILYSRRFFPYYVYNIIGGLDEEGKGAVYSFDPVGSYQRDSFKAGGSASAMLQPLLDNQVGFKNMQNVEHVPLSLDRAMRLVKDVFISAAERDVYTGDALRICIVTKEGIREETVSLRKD
In short: as §2

NCI-H358 = test: Cytotoxicity against human NCI-H358 cells after 72 hrs; format: functional, cell-based; conditions: NCI-H358, 72 h
In short: (§3)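 Adherent lines, growing in log phase in DMEM or RPMI 1640 with 10% FBS, were plated at 7,000–10,000 cells/well. Compound was added 24 h later at the final concentration. Viability was measured after 72 h by CellTiter Glo luminescence or CellTiter 96 Aqueous One absorbance.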

[8] = Cytotoxicity against human H23 cells after 72 hrs; format: functional, cell-based; conditions: NCI-H23, 72 h
In short: as §3

Homo sapiens [9] = species on record: Homo sapiens; test: Inhibition of human 20S proteasome beta1i chymotrypsin-like activity using Ac-PAL-AMC as substrate preincubated for 30 mins before substrate addition measured over 90 mins by fluorescence assay
In short: as §2

Homo sapiens [10] = species on record: Homo sapiens; test: Inhibition of human 20S proteasome beta5i chymotrypsin-like activity using Ac-ANW-AMC as substrate preincubated for 30 mins before substrate addition measured over 90 mins by fluorescence assay
RPMI8266 = test: Cytotoxicity against human […] cells after 72 hrs; format: functional, cell-based
In short: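 Suspension RPMI 8226 cells were collected by centrifugation and plated at 10,000 cells/well in medium with 10% FBS. Compound was added 24 h later. Viability was read after 72 h by CellTiter Glo or CellTiter 96 Aqueous One.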

BXPC-3 [11] = test: Cytotoxicity against carfilzomib-resistant human BxPC3 cells after 72 hrs; format: functional, cell-based
In short: (§4)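 Resistant BxPC-3 sublines were derived by about 6 months of stepwise increasing drug exposure. […] Compound was added 24 h after plating. Viability was read after 72 h by CellTiter Glo luminescence or CellTiter 96 Aqueous One.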

LNCaP [12] = test: Antitumor activity against human LNCAP cells xenografted in nude mouse assessed as tumor growth inhibition at 5 mg/kg, ip twice a week for 4 weeks; format: functional, organism-based; parameters: dose 5 mg/kg
In short: (§5)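 Male athymic BALB/c nude mice, six weeks old, implanted subcutaneously with LNCaP cells (2 x 10^6 cells/50 µL). At ~100 mm3 tumors, n=5/group received 5 mg/kg ip twice weekly for four weeks in 8% DMSO in HP-β-cyclodextrin and citrate. Tumor volume ((width)2 x length/2) and body weight were measured every 4 days. Tumors were excised and weighed at Day 30.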

Homo sapiens [13] = species on record: Homo sapiens; test: Inhibition of human 20S proteasome chymotrypsin-like activity preincubated at 10 uM for 30 mins before substrate addition measured over 90 mins by fluorescence assay
BXPC-3 [14] = test: Cytotoxicity against human BxPC3 cells after 72 hrs; format: functional, cell-based
In short: as §3

LNCaP [15] = test: Cytotoxicity against human LNCAP cells after 72 hrs; format: functional, cell-based
In short: as §3

BXPC-3 [16] = test: Cytotoxicity against bortezomib-resistant human BxPC3 cells after 72 hrs; format: functional, cell-based
In short: as §4

Mus musculus = test: Toxicity in human LNCAP cells xenografted nude mouse assessed as body weight loss at 5 mg/kg, ip twice a week for 4 weeks; format: organism-based; parameters: dose 5 mg/kg, route intraperitoneal; conditions: in vivo, 672 h
In short: as §5

Liver microsome = test: Metabolic stability in human liver microsomes; format: ADME
In short: (§6)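 Compound at 1 µM was incubated with 0.5 mg/ml microsomal protein, either pooled Balb/c mouse or pooled human. The buffer was 100 mM Tris-HCl pH 7.4 with an NADPH-generating system (isocitrate, isocitrate dehydrogenase, MgCl2, NADP+). After 5 min preincubation at 37°C, reactions ran 0, 5, 10 or 20 min and were quenched with cold acetonitrile containing phenytoin internal standard. Parent remaining was measured by LC-MS/MS.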

RPMI-8226 [17] = test: Reversible inhibition of 20S proteasome in human RPMI8226 cell extracts assessed as dissociation half life compound preincubated for 30 mins followed by 25-fold dilution by jump dilution assay; format: cell-based
In short: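 RPMI 8226 lysate (30 µg protein) was incubated with 10 µM compound for 30 min at room temperature in 20S assay buffer. Baseline Suc-LLVY-AMC hydrolysis was recorded in a cuvette, then the mixture was rapidly diluted 25-fold in assay buffer and recovery of activity was monitored.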

Liver = test: Metabolic stability in Balb/c mouse liver microsomes; format: ADME
In short: as §6

inhibition [1]: Active
inhibition [4]: inactive
inhibition (Homo sapiens [6]): inactive
inhibition [7]: Active
inhibition (Homo sapiens [9]): Active
inhibition (Homo sapiens [10]): Active
SMILES: Cc1ccc(OS(=O)(=O)c2cccc(C(F)(F)F)c2)c(-c2cc(-c3ccccc3)n(CCN[C@@H]3CCNC3)n2)c1
inhibition (RPMI-8226 [2]): inactive
inhibition (RPMI-8226 [3]): Active
inhibition (RPMI-8226 [5]): Active
IC50 (NCI-H358): 7 µM
IC50 [8]: 7 µM

inhibition (Homo sapiens [13]): Active
Stability (Liver microsome): Stable
Stability (Liver): Stable
SMILES: Cc1ccc(OS(=O)(=O)c2cccc(C(F)(F)F)c2)c(-c2cc(-c3ccccc3)n(CC(=O)N[C@@H]3CCNC3)n2)c1
inhibition (RPMI-8226 [2]): inactive
Activity (RPMI8266): Active
Activity (BXPC-3 [11]): Active
inhibition (RPMI-8226 [3]): Active
TGI (LNCaP [12]): Active
inhibition (RPMI-8226 [5]): Active
Activity (BXPC-3 [14]): Active
Activity (LNCaP [15]): Active
Activity (BXPC-3 [16]): Active
Activity (Mus musculus): Non-toxic
T1/2 (RPMI-8226 [17]): 3.2 min
